The target in assay [1] is T1, 5-hydroxytryptamine receptor 3A (Cavia porcellus) (UniProt O70212).
T1 sequence (whole entry): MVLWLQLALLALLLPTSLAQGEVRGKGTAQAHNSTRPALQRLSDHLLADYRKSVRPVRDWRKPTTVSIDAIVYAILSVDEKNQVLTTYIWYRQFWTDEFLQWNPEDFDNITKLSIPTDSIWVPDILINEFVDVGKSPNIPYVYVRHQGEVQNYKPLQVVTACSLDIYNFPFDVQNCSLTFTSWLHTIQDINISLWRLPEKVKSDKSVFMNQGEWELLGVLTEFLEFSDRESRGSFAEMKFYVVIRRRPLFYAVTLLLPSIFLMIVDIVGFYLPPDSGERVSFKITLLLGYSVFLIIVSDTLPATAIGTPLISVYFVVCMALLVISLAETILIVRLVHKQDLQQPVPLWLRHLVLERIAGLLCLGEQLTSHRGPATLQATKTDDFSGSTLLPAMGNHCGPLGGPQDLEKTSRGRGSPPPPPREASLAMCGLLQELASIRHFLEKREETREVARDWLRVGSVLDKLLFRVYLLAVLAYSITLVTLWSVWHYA
The assay is described as follows: Antagonist activity at 5HT3 receptor in Hartley guinea-pig ileum assessed as effect on 5-hydroxytryptamine-induced muscle contraction. Type of assay: functional, tissue-based. More on the design: concentration or dose not given beside the values. An outline of the steps:
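Contractions to 5-HT recorded isometrically with and without compound present. Vehicle-treated preparation served as time-matched control. Antagonism expressed as the ratio of 5-HT contractile response in presence versus absence of compound.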

In assay [2] the target is T1, 5-hydroxytryptamine receptor 3A (Cavia porcellus). Nature of the assay: Agonist activity at 5HT3 receptor in Hartley guinea-pig ileum assessed as muscle contraction. It is filed as functional, tissue-based. An outline of the steps:
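Compounds added to the bath and contractions recorded isometrically. pD2 = negative log molar concentration giving 50% of maximum contraction, from individual concentration–response curves.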

Assay [3] shares this target. The assay is described as follows: Intrinsic activity at 5HT3 receptor in Hartley guinea-pig ileum assessed as muscle contraction relative to 5-hydroxytryptamine. Type of assay: tissue-based.
Assay [4] has the same target. The assay is described as follows: Intrinsic activity at 5HT3 receptor in Hartley guinea-pig ileum assessed as muscle contraction at 0.1 mM relative to 5-hydroxytryptamine. Type of assay: tissue-based.

Active and inactive are the calls of the source. No cut-off for these calls is given here.

For the compound `CN1CCN(c2nc3cc(Br)ccc3o2)CC1`, in assay [1], the Activity is 89%. In assay [2], the pD2 worked out at 6.21. Besides, the Intrinsic activity in assay [3] amounted to 0.48.
The matching figures for `CN1CCN(c2nc3cc([N+](=O)[O-])ccc3o2)CC1`: 79%, 6.1 and 0.52.
The corresponding values for `CCc1cc(C)cc2nc(N3CCN(C)CC3)oc12` are 99%, 6.46 and 0.26.
The matching figures for `Cc1cc(C)c2oc(N3CCN(C)CC3)nc2c1`: 94%, 6.32 and 0.62.
Turning to `CN1CCN(c2nc3cc(Cl)ccc3o2)CC1`, the Activity in assay [1] was determined as 92%. Also, the pD2 in assay [2] worked out at 6.07. For the same compound, the Intrinsic activity in assay [3] came to 0.5.
The matching figures for `Cc1ccc2oc(N3CCN(C)CC3)nc2c1`: 87%, 6 and 0.72.
On to `CN1CCN(c2nc3cccc(Cl)c3o2)CC1`, for which the Activity in assay [1] came to 90%. Further, the pD2 in assay [2] is 5.5. Besides, the Intrinsic activity in assay [3] is 0.24.
The matching figures for `CCc1cccc2nc(N3CCN(C)CC3)oc12`: 90%, 5.48 and 0.15.
The corresponding values for `COc1cc(C)cc2nc(N3CCN(C)CC3)oc12` are 91%, 6.13 and 0.56.
For the compound `CN1CCN(c2nc3cc(C(C)(C)C)ccc3o2)CC1`, the Activity in assay [1] worked out at 47%. In addition, the pD2 in assay [2] is below 4. In assay [4], the result was inactive.
As for `COc1cc(Cl)cc2nc(N3CCN(C)CC3)oc12`, in assay [1], the Activity came out at 92%. Moreover, the pD2 in assay [2] is 6.16. In addition, the Intrinsic activity in assay [3] came to 0.62.
On to `CCc1ccc2oc(N3CCN(C)CC3)nc2c1`, for which, in assay [1], the Activity came to 63%. Also, the pD2 in assay [2] was below 4. Further, the result in assay [4] was inactive.
For `Cc1cc(Cl)c2oc(N3CCN(C)CC3)nc2c1`, the Activity in assay [1] worked out at 96%. Further, in assay [2], the pD2 turned out to be 6.22. Moreover, the Intrinsic activity in assay [3] was 0.26.
The corresponding values for `Cc1cccc2nc(N3CCN(C)CC3)oc12` are 89%, 5.48 and 0.58.
The matching figures for `CN1CCN(c2nc3cc(N)ccc3o2)CC1`: 73%, 4.97 and 0.76.
The matching figures for `COc1ccc2oc(N3CCN(C)CC3)nc2c1`: 74%, 4.78 and 0.78.
For `CN1CCN(c2nc3ccccc3o2)CC1`, the Activity in assay [1] amounted to 82%. Further, the pD2 in assay [2] was determined as 5.01. Further, the Intrinsic activity in assay [3] was 0.62.
The matching figures for `CN1CCN(c2nc3cc(F)ccc3o2)CC1`: 91%, 5.57 and 0.64.
Regarding `CC(=O)c1ccc2oc(N3CCN(C)CC3)nc2c1`, the Activity in assay [1] is 22%. Moreover, in assay [2], the pD2 is below 4. In addition, the outcome in assay [4] was inactive.
The corresponding values for `CN1C2CCCC1CC(NC(=O)c1nn(C)c3ccccc13)C2` (stereo not drawn) are 100%, below 4 and “inactive”.
The corresponding values for `CC(C)c1cccc2nc(N3CCN(C)CC3)oc12` are 81%, below 4 and “inactive”.
For the compound `NCCc1c[nH]c2ccc(O)cc12`, the pD2 in assay [2] turned out to be 5.34. In addition, in assay [3], the Intrinsic activity worked out at 1.
As for `COc1cccc2nc(N3CCN(C)CC3)oc12`, in assay [1], the Activity turned out to be 57%. Besides, the pD2 in assay [2] was below 4. Besides, the outcome in assay [4] was inactive.
The matching figures for `CN1CCN(c2nc3cc(C(F)(F)F)ccc3o2)CC1`: 36%, below 4 and “inactive”.
`CCc1cc(Cl)cc2nc(N3CCN(C)CC3)oc12`: in assay [1], the Activity was 100%. Also, the pD2 in assay [2] came to 6.82. In assay [3], the Intrinsic activity was 0.17.
Regarding `CCOC(=O)c1ccc2oc(N3CCN(C)CC3)nc2c1`, the Activity in assay [1] was determined as 28%. Further, the pD2 in assay [2] is below 4. Moreover, in assay [4], the result was inactive.
On to `CN1CCN(c2nc3cc(Cl)cc(Cl)c3o2)CC1`, for which, in assay [1], the Activity stood at 90%. In assay [2], the pD2 was determined as 6.51. The Intrinsic activity in assay [3] amounted to 0.14.
As for `Cc1cc(Cl)cc2nc(N3CCN(C)CC3)oc12`, the Activity in assay [1] came to 94%. Further, in assay [2], the pD2 amounted to 6.7. The Intrinsic activity in assay [3] came out at 0.24.

Source of the values: ChEMBL document CHEMBL1147936, “Regulatory molecules for the 5-HT3 receptor ion channel gating system” (Bioorg Med Chem, 2007).
